Screening data deposited in PubChem by Johns Hopkins Ion Channel Center.
RGS4 block = RGS4 inhibitors, primary screen, cell-based, HEK293 M3R inducible RGS4, calcium flux | 310,000 tested, 0.45% active | B-score at 10 µM | AID 463165, 2010 | Fluo-4 calcium flux; active compounds read high; triggered by carbachol at its EC20 | Regulator of G-protein signaling 4 (Homo sapiens), P49798;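 active = B-score, a plate-corrected calcium signal, over three deviations above library mean, with baseline fluorescence within five deviations of library mean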;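 also: RGS4 expression induced by doxycycline in cells with stable M3 receptor; B-score is computed from the integrated fluorescence ratio over baseline after carbachol; higher B-score means a larger calcium signal and so more RGS4 inhibition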
Target sequence (P49798 whole entry, looked up): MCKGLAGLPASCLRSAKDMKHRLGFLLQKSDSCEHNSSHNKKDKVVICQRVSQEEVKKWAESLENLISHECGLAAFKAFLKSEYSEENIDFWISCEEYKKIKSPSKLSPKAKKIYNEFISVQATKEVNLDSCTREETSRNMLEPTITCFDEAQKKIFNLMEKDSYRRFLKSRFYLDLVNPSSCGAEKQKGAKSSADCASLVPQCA
MrgX1 PAM = positive allosteric modulators of MrgX1, primary screen, HEK293 cells, Fluo-4 calcium flux; Mas-related G-protein coupled receptor member X1 (Homo sapiens), Q96LB2; FDSS; active compounds read high; B-score at 10 µM; 310,000 tested, 0.63% active;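 active = plate-corrected calcium response at least 3 library SD above typical, normal starting fluorescence, not activating the receptor alone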;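 also: compound read alongside a low EC10 to EC30 dose of BAM8-22 agonist; peak minus trough fluorescence over baseline measured at the second addition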
Target sequence (Q96LB2 whole entry, looked up): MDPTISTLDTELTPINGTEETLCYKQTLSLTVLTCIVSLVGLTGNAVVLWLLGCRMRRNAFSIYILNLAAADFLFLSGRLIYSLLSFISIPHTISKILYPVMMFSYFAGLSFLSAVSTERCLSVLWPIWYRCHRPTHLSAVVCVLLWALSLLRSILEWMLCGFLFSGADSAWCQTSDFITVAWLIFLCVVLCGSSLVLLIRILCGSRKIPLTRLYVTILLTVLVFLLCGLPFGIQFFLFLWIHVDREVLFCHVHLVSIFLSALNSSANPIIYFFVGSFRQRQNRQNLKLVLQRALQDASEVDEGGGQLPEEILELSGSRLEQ
MrgX1 antag = antagonists of human MrgX1 receptor, primary screen, HEK293 cells, Fluo-4 calcium flux; Mas-related G-protein coupled receptor member X1 (Homo sapiens), Q96LB2; BAM8-22 antagonism; active compounds read low; B-score at 10 µM; 310,000 tested, 1.3% active; AID 588676, 2011;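 active = calcium-response B-score plate-corrected more than 3 library SD below zero, starting fluorescence within 5 deviations, no agonist response on first addition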;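 also: peak minus trough fluorescence over baseline after final BAM8-22 challenge near maximal dose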
RGS4 act = RGS4 potentiators or activators, primary screen, cell-based, HEK293 M3R inducible RGS4, calcium flux; carbachol calcium flux Fluo4; active compounds read low; B-score at 10 µM; 310,000 tested, 0.92% active; AID 463111, 2010;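 active = B-score of the integrated calcium signal more than 4 SD below the library mean, with starting fluorescence not abnormally high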;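 also: negative B-score means reduced calcium response which marks RGS4 activation or potentiation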
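System: HEK293 FlpIn-TREx cells, stable M3R, doxycycline-inducible RGS4. Timing: overnight RGS4 induction, 30 min dye load 37 °C, 20 min compound RT. Also added: carbachol, ECmax concentration. Measured by: Fluo4 fluorescence kinetic imaging of calcium. Evaluation: integrated calcium ratio converted to B score.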
MrgX1 agonist = agonists of human MrgX1 receptor, primary screen, HEK293 cells, Fluo-4 calcium flux. Fluo-4 calcium fluorescence, agonist mode; active compounds read high. B-score at 10 µM. 310,000 tested, 0.44% active;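 active = calcium response B-score plate-corrected fluorescence ratio at least 3 library SD, with starting fluorescence B-score inside 5 SD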
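Material: MrgX1-expressing HEK293 cells; input: 15,000 cells per well; doses: test compound given as first of three sequential additions; schedule: overnight plating before 1 h dye loading; technique: Fluo-4 NW calcium-flux fluorescence, kinetic read; evaluation: baseline-normalised fluorescence change ratio, B-scored; control set: plate-wise positive and negative controls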
RGS4 inh valid = enhanced carbachol calcium response, M3R/RGS4 cells, RGS4 inhibitor project, cell-based, validation screen, HEK293 M3R/RGS4, calcium flux | shares compounds with RGS4 block | carbachol calcium Fluo-4 fluorescence; carbachol added at its EC20; 0 = buffer wells, 100 = carbachol control | calcium response, % at 10 µM | 1,700 tested, 65% active | AID 492999, 2010;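 active = duplicate-averaged calcium response above the buffer-only control mean plus 5 SD of those controls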;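 also: integrated fluorescence ratio F max minus min over baseline F0; higher response in RGS4-induced cells means RGS4 inhibition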
M3R Ca ctr = carbachol calcium response in non-induced M3R cells, confirmation, counter-screen for RGS4 inhibitor project, cell-based, HEK293 M3R; 1,900 tested, 20% active; activity (percent), % at 10 µM; shares compounds with RGS4 block; carbachol calcium Fluo-4; submaximal (EC20) carbachol stimulus; buffer wells 0%, carbachol control wells 100%; call rule not given here;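 also: RGS4 induction absent so cells express M3R without RGS4; higher means more calcium signal and flags a non-specific hit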
RGS4 inh ctr2 = second RGS4 inhibitor counter-screen in uninduced cells lacking carbachol; shares compounds with RGS4 block; HEK293 M3R/RGS4 non-induced, Fluo-4 calcium, no carbachol; normalised: buffer wells 0%, carbachol wells 100%; calcium response (agonist-mode artifact), % at 10 µM; 1,900 tested, 22% active; AID 493001;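 active = duplicate-averaged calcium rise in uninduced cells above buffer wells' mean plus 5 SD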
Each line names hits and unclear results; the compound was inactive in the other large screens (follow-up assays come after a bar, where shown). Most compounds without a hit are left out; they make up all but 3.5% or so of the library.

S=C(NCc1ccco1)Nc1cc(-c2ccccc2)[nH]n1	none
O=C(C1CCC(Cn2c(=O)[nH]c3ccccc3c2=O)CC1)N1CCN(c2ccccc2)CC1 (stereo unspecified)	none | M3R Ca ctr inactive | RGS4 inh ctr2 inactive
Brc1ccc(C2Nc3cccc4cccc(c34)N2)o1	RGS4 block 5.2 | RGS4 inh valid inactive | M3R Ca ctr inactive | RGS4 inh ctr2 inactive
COCCNC(=S)N(CCN(C)C)Cc1cc2cc3c(cc2[nH]c1=O)OCO3	none
COc1ccc(OC)c2[nH]c(=O)c(CCNC(=O)c3cccs3)cc12	none
CC1(C)CC(=O)c2sc(NC(=O)CCS(=O)(=O)c3ccccc3)nc2C1	RGS4 block 4.68 | RGS4 inh valid 7.5% | M3R Ca ctr inactive | RGS4 inh ctr2 inactive
O=C(O)c1cccc(CN2C(=O)S/C(=C/c3cccc([N+](=O)[O-])c3)C2=O)c1	RGS4 block 26 | RGS4 inh valid 62% | M3R Ca ctr 73% | RGS4 inh ctr2 inactive
Cc1ccc(C(=O)NC(c2ccccc2)C(Cl)Cl)cc1 (stereo unspecified)	none
Cc1cc2nc(SCCOC(=O)Nc3ccccc3)nc(C)c2cc1C	none
C=CCSc1nc2ccccc2n1C(=O)/C=C/c1ccc(OC)c(OC)c1	none | M3R Ca ctr inactive | RGS4 inh ctr2 12.5%
COC(=O)c1c(NC(=O)CC2SC(N)=NC2=O)sc2c1CCC(C(C)(C)C)C2 (stereo unspecified)	RGS4 block 12 | RGS4 inh valid 43.0% | M3R Ca ctr inactive | RGS4 inh ctr2 inactive
COc1cc(/C=C2/C(=O)NN(c3ccc(F)cc3)C2=O)cc(Cl)c1O	RGS4 block 6.2, MrgX1 agonist 30 | RGS4 inh valid 14% | M3R Ca ctr 35% | RGS4 inh ctr2 18%
CS(=O)(=O)c1nsc2nc(=O)c(/C=C3\C=Nc4ccccc43)c(N)n12	none
COC(=O)c1ccc(N2NC(=O)/C(=C/c3cc(OC)c(OC)c(OC)c3)C2=O)cc1	RGS4 block 4.9 | RGS4 inh valid 14% | M3R Ca ctr inactive | RGS4 inh ctr2 inactive
COc1ccc2c(c1)c(C(=O)CN1CCC(C(N)=O)CC1)c(C)n2C	none | RGS4 inh valid inactive | M3R Ca ctr inactive | RGS4 inh ctr2 inactive
CCn1ncc(/C=N\NC(=O)c2ccc3c(c2)c(C)c(C)n3Cc2ccccc2)c1C	none
Cc1ccc(NC(=O)NC(=O)CSc2nnc(-c3ccc(Cl)cc3Cl)n2N)c(C)c1	RGS4 block 5.2 | RGS4 inh valid inactive | M3R Ca ctr inactive | RGS4 inh ctr2 inactive
Cc1cc2cc(C(c3nnnn3C(C)(C)C)N(Cc3ccco3)CC3CCCO3)c(=O)[nH]c2cc1C (stereo unspecified)	RGS4 block 5.4 | RGS4 inh valid 18% | M3R Ca ctr inactive | RGS4 inh ctr2 inactive
CC1=CC2=NC(=O)/C(=C\c3ccc(OC(=O)c4ccco4)cc3)C(=N)N2O1	none
CC(=O)c1c[nH]c(C(=O)NCc2ccccc2Cl)c1	RGS4 block 5.2 | RGS4 inh valid inactive | M3R Ca ctr inactive | RGS4 inh ctr2 inactive
Cc1ccc(SCc2[nH]nc3c2C2(C(=O)Nc4ccc(F)cc42)C(C#N)=C(N)O3)cc1 (stereo unspecified)	none | M3R Ca ctr inactive | RGS4 inh ctr2 inactive
O=C(C1=C(O)C(=O)N(Cc2ccco2)C1c1cccc([N+](=O)[O-])c1)c1ccco1 (stereo unspecified)	none | RGS4 inh valid inactive | M3R Ca ctr inactive | RGS4 inh ctr2 inactive
COC(=O)c1cc(S(=O)(=O)NCc2ccc(F)cc2)cn1C	none
Cn1c(SCc2cccc(Br)c2)nnc1-c1ccncc1	none
COC(=O)C1=C(C)N(C2CCCCC2)C(=O)/C1=C\c1cccs1	RGS4 block 5.7 | RGS4 inh valid 10% | M3R Ca ctr inactive | RGS4 inh ctr2 inactive
Cc1cccc(NC(=O)CSc2nc3ccccc3o2)c1	none
CC(C)(C)c1cc(N2CCOCC2)n2ncc(-c3ccc(Cl)cc3)c2n1	RGS4 block 11.5 | RGS4 inh valid 27.0% | M3R Ca ctr 47.0% | RGS4 inh ctr2 inactive
O=C(Nc1ccncc1)c1ccc(Cl)c(S(=O)(=O)N2CCCCC2)c1	none
CC(C)=CCc1c(O)cc2c(=O)c3ccc(O)cc3oc2c1O	RGS4 block 11 | RGS4 inh valid 9.0% | M3R Ca ctr inactive | RGS4 inh ctr2 inactive
CS(=O)(=O)N(CCCC(=O)N1CCCCCC1)c1cccc(Cl)c1	none
CCOC(=O)C1CCCN(Cc2cc(=O)oc3cc(C)ccc23)C1 (stereo unspecified)	none | RGS4 inh valid inactive | M3R Ca ctr inactive | RGS4 inh ctr2 10%
CC(C)/C=C1\CC/C(=C\c2cccnc2)C1=O	none | M3R Ca ctr inactive | RGS4 inh ctr2 inactive
CN1C(=O)S/C(=C/c2cccnc2)C1=O	none
Cc1ccc(C(=O)/C=C/c2ccc3ncccc3c2)cc1	RGS4 block 7.8 | RGS4 inh valid 22% | M3R Ca ctr 36% | RGS4 inh ctr2 inactive
OC(C#CCN1CCCCCC1)(c1ccccc1)c1cccnc1 (stereo unspecified)	none
O=C(CSc1n[nH]c(=O)[nH]c1=O)NC1CCCCC1	none
COc1cc(/C=C2\C(=O)ON=C2c2ccc(Cl)cc2)ccc1O	MrgX1 agonist 27 | M3R Ca ctr inactive | RGS4 inh ctr2 56%
COc1ccc(-n2c(CNc3ccc(C)cc3)nnc2SCc2ccccc2)cc1	none | M3R Ca ctr inactive | RGS4 inh ctr2 inactive
COc1ccc(CNC(=O)C[C@H]2C(=O)N(CCc3ccccc3)C[C@@H]2Cc2ccccc2)cc1	none
CC12CCC(C(=O)Nc3ccccc3)(C/C1=N\O)C2(C)C (stereo unspecified)	none
O=C(NCCc1ccc(F)cc1)Nc1ccc([N+](=O)[O-])cc1	none
Cc1c(NC(=S)NC(=O)c2sc3ccccc3c2Cl)cccc1C(=O)O	none
COc1cc(C2(c3ccc(O)c(OC)c3)C(=O)Nc3c(Br)cc(Br)cc32)ccc1O	none | M3R Ca ctr inactive | RGS4 inh ctr2 34.5%
